Platelet DG rel: platelet dense granule release activity. human platelet-rich plasma, SFLLRN dense granule ATP release, luminescence. inhibition, %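 (compounds screened at 7.5 µM in platelet-rich plasma)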. actives 0.22% (n = 300,000). AID 1663;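 active means mean replicate score, as percent of positive control, at or above 50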
SENP7 inh: inhibitors of human SENP7 protease; Q9BQF6; recombinant SENP7, Z-RLRGG-aminoluciferin luminescence, 40 min; inhibition, % at 5 µM; actives 1.5% (n = 330,000); AID 434973;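 active means inhibition above about 50% at the single test dose, limit read from the data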
SENP1 FRET inh: inhibitors of human SENP1 SUMO protease catalytic domain; Q9P0U3; recombinant SENP1 catalytic domain, CyPet-SUMO1-YPet FRET cleavage; inhibition, % at 10 µM; actives 0.21% (n = 360,000);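 active means inhibition at least 30% at 10 µM, raw YFP signal under a set limit, fluorescence ratio 0.5 to 1.5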
Target sequence (Q9P0U3 419-644 limits assumed): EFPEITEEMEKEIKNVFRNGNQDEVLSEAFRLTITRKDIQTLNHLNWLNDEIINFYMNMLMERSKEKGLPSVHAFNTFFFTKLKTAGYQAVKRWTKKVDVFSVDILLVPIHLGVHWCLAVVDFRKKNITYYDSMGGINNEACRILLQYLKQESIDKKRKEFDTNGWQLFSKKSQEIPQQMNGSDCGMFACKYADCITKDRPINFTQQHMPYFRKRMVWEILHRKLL
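Test system: human SENP1 catalytic domain; medium: Tris pH 8 buffer plus EDTA, NaCl, BME, BSA, NP40, catalase; incubation: 50 min reaction at room temperature; technique: FRET, CFP and YFP emission; controls: no-enzyme low control and enzyme-plus-DMSO high control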
SENP8 block-1: inhibitors of human SENP8 protease | recombinant SENP8, Nedd8 substrate fluorescence | actives 0.64% (n = 360,000) | Q96LD8 | inhibition, % at 20 µM; in the data active means inhibition mostly above about 40%, no sharp cut-off; inactive means mostly below about 27%
Target sequence (Q96LD8 whole entry, looked up): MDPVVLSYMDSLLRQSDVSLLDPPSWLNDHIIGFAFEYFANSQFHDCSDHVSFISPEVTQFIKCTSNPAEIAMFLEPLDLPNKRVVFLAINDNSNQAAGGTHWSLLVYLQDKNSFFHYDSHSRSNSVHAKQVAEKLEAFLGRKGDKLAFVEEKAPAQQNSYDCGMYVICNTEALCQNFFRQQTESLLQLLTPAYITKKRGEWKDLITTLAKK
SENP6 inh: SENP6 protease inhibition. Recombinant SENP6 catalytic domain, aminoluciferin luminescence. actives 1.8% (n = 330,000). inhibition, % at 10 µM;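 active means inhibition above about 50% at the single tested dose, limit read from the data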
SENP8 block-2: inhibitors of human SENP8 protease. purified SENP8, Z-RLRGG-aminoluciferin cleavage, luminescence. inhibition, % at 10 µM. actives 1.2% (n = 330,000). Q96LD8; in the data active means inhibition above about 50%
SENP8 confirm: confirmation of human SENP8 protease inhibitors | actives 40% (n = 6,200) | Recombinant SENP8, Z-RLRGG-aminoluciferin luminescence, 60 min | inhibition, % at 12.5 µM | shares compounds with SENP7 inh;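 active means mean inhibition across replicates above about 50%, limit read from the data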
SENP6 conf: human SENP6 inhibition, confirmed; recombinant SENP6, Z-RLRGG-aminoluciferin luminescence; inhibition, % at 12.5 µM; actives 58% (n = 6,200); shares compounds with SENP7 inh
SENP7 conf: confirmation of human SENP7 protease inhibitors. recombinant SENP7, Z-RLRGG-aminoluciferin luminescence, 40 min. actives 69% (n = 6,200). shares compounds with SENP7 inh. inhibition, % at 12.5 µM
Casp3 select: inhibits human caspase-3 in SENP selectivity test; actives 60% (n = 6,200); inhibition, % at 12.5 µM; shares compounds with SENP7 inh; AID 488918; purified caspase-3, Z-DEVD-aminoluciferin luminescence, 60 min;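 active means mean inhibition above about 50%, limit read from the data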
Target sequence (P42574 28-227 limits assumed): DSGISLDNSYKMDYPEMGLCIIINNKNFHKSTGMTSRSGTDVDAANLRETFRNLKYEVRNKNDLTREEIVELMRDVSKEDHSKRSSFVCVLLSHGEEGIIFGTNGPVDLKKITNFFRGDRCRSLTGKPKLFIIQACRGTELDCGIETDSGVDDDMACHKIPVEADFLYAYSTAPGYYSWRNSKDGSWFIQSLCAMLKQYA
SENP luc ctr: interferes with luciferase luminescence in SENP counter-screen | actives 39% (n = 6,200) | shares compounds with SENP7 inh | inhibition, % at 12.5 µM | Pre-incubated SENP8/Z-RLRGG-aminoluciferin, luciferase luminescence interference | AID 488919;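 active means mean inhibition above about 50% when retested at one dose, limit read from the data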
Large screens that a line does not name were inactive (follow-up assays come after a bar, where shown). Only some compounds are listed: those with a hit (about 2.6% of all), similar ones and a draw of the others.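 How the source made its calls, unless noted: active means mean inhibition above about 50% in the one-dose retest (limit read from the data); inactive means the rest.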

O=C(C#Cc1ccccc1)Nc1cccc(F)c1	SENP7 inh 84.3, SENP6 inh 81.4, SENP8 block-2 71.5 | SENP8 confirm 84.8 | SENP6 conf 83.3 | SENP7 conf 93.0 | Casp3 select 66.8 | SENP luc ctr 74.8
CNC(=O)c1ccc(NC(=O)c2ccccc2OCc2c(C)noc2C)cc1	none (no result: Platelet DG rel, SENP7 inh, SENP6 inh, SENP8 block-2)
O=S(=O)(Nc1nc2ccccc2[nH]1)c1ccc(Cl)cc1	none
COc1cccc(C(=O)NC(=S)Nc2ccc(N(C)C)cc2)c1	SENP6 inh 57 | SENP8 confirm inactive | SENP6 conf 57 | SENP7 conf 78 | Casp3 select inactive | SENP luc ctr inactive
CN(C)c1nn(C(=O)Nc2ccc(Cl)cc2Cl)cc1-c1ccccc1	SENP7 inh 101 | SENP8 confirm inactive | SENP6 conf inactive | SENP7 conf inactive | Casp3 select inactive | SENP luc ctr inactive
Cc1ccc(/C=N/N=C/c2ccc(C)s2)s1	SENP7 inh 63, SENP6 inh 77 | SENP8 confirm inactive | SENP6 conf 60 | SENP7 conf 82 | Casp3 select inactive | SENP luc ctr inactive
Cc1cc(C(=O)Nc2ccccc2C(=O)O)oc1C	SENP6 inh 64 | SENP8 confirm 68 | SENP6 conf 64 | SENP7 conf 90 | Casp3 select 88 | SENP luc ctr 73
COc1ccc(NS(=O)(=O)c2ccc(NC(=S)NC(=O)c3cccnc3)cc2)nn1	none
COC(=O)c1nn(-c2ccc(OC)cc2)c(=O)cc1Sc1ccc(C)cc1	none
CSc1nsc(SCC(=O)Nc2cccc(NC(C)=O)c2)n1	none
COc1ccc(C=NNc2nc3ccccc3s2)cc1	none (no result: Platelet DG rel, SENP7 inh, SENP6 inh, SENP8 block-2)
O=[N+]([O-])c1ccccc1N/N=C/c1cccc(O)c1O	SENP7 inh 98, SENP8 block-1 55, SENP6 inh 92, SENP8 block-2 88 | SENP8 confirm inactive | SENP6 conf inactive | SENP7 conf inactive | Casp3 select inactive | SENP luc ctr inactive
CCc1ccc2oc(-c3cc(N)ccc3Cl)nc2c1	SENP7 inh 95.5, SENP6 inh 95.1, SENP8 block-2 92.4 | SENP8 confirm 94.8 | SENP6 conf 96.7 | SENP7 conf 101.3 | Casp3 select 81.6 | SENP luc ctr 78.5
CCNc1nc(NCC)nc(NS(=O)(=O)c2ccc(N)cc2)n1	none
O=c1oc2cc(O)ccc2cc1-c1ccccc1	SENP7 inh 88, SENP6 inh 90, SENP8 block-2 91 | SENP8 confirm 94 | SENP6 conf 94 | SENP7 conf 99 | Casp3 select 92 | SENP luc ctr 92
COc1cc(OC)nc(Nc2nc(C(N)Cc3ccc(C(F)(F)F)cc3)cs2)n1 (stereo not drawn)	none (no result: Platelet DG rel, SENP7 inh, SENP6 inh, SENP8 block-2)
O=c1nc(N/N=C/c2c[nH]c3ccccc23)cn[nH]1	none
O=C(N/N=C/c1cccs1)c1n[nH]c2c1CCC2	SENP7 inh 77.1, SENP6 inh 79.5 | SENP8 confirm inactive | SENP6 conf 70.0 | SENP7 conf 89.1 | Casp3 select 90.3 | SENP luc ctr 51.1
O=C(Nc1cccc([N+](=O)[O-])c1)c1ccc2c(c1)OCCO2	SENP7 inh 75, SENP6 inh 72, SENP8 block-2 63 | SENP8 confirm 68 | SENP6 conf 70 | SENP7 conf 93 | Casp3 select 72 | SENP luc ctr 80
COc1ccccc1N(CCC#N)C(=O)CSc1nnc2ccccn12	none (no result: Platelet DG rel)
Cc1cc(-c2nnc(SCC(=O)Nc3cccc(F)c3)n2N)n[nH]1	none
Cc1oc(-c2nc3ccccc3n2C)cc1C(=O)c1ccccc1	SENP6 inh 94, SENP8 block-2 85 (no result: Platelet DG rel) | SENP8 confirm 94 | SENP6 conf 94 | SENP7 conf 101 | Casp3 select 94 | SENP luc ctr 93
COCCN(C(=O)CSc1nnc(-c2cccs2)n1N)c1c(N)n(Cc2ccccc2)c(=O)[nH]c1=O	none
COC(=O)c1ccc(N/C=C/C(=O)c2ccccc2)cc1	SENP7 inh 95.8, SENP6 inh 89.5, SENP8 block-2 75.0 | SENP8 confirm inactive | SENP6 conf inactive | SENP7 conf inactive | Casp3 select inactive | SENP luc ctr inactive
Cc1ccc(OCc2nc(-c3ccccc3)no2)c(C)c1	SENP6 inh 55.1 | SENP8 confirm inactive | SENP6 conf inactive | SENP7 conf 55.7 | Casp3 select inactive | SENP luc ctr inactive
C(=N\Nc1nc2ccccc2s1)/c1ccccn1	SENP7 inh 99.9, SENP6 inh 97.2, SENP8 block-2 96.7 (no result: SENP1 FRET inh, SENP8 block-1) | SENP8 confirm 99.9 | SENP6 conf 100.9 | SENP7 conf 103.9 | Casp3 select 99.3 | SENP luc ctr inactive
c1ccc(-n2cc(CN3CCC(N4CCOCC4)CC3)c(-c3ccc4c(c3)OCO4)n2)cc1	none
Cc1ccc(C(=O)N=c2sccn2C)cc1C	SENP7 inh 83, SENP6 inh 82, SENP8 block-2 67 | SENP8 confirm 70 | SENP6 conf 70 | SENP7 conf 94 | Casp3 select 86 | SENP luc ctr 81
CCOC(=O)N1CCN(C2=Nc3cccc4cccc2c34)CC1	SENP6 inh 75 | SENP8 confirm inactive | SENP6 conf inactive | SENP7 conf inactive | Casp3 select inactive | SENP luc ctr inactive
CS(=O)(=O)c1ccc2nc(NC(=O)Nc3ccccc3F)sc2c1	SENP7 inh 72 | SENP8 confirm inactive | SENP6 conf inactive | SENP7 conf inactive | Casp3 select inactive | SENP luc ctr inactive
O=C(c1cccc(Cl)c1)N1CCCc2ccccc21	none
Cc1cc(C)c(C)c(OCc2nc(-c3cccnc3)no2)c1	none
Cc1ccc(C(=O)N=c2sccn2C)cc1S(=O)(=O)N1CCOCC1	none

From PubChem
